The text below walks through data of ChEMBL document CHEMBL3804753, “Substituted quinolines as noncovalent proteasome inhibitors” (Bioorg Med Chem, 2016).

Compound in data set [1]: Cc1cc(C)c2cc(C3=CCCCC3)c(C)nc2c1
The experiment in a line: Mixed type inhibition of human 20S proteasome chymotryptic-like activity using Suc-LLVY-AMC as substrate assessed as Vmax for substrate at 6 uM by Lineweaver-Burk plot analysis (reference value: 0.1959 to 0.2691 umol/min). In a few lines: (§1)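 Kinetics of CT-L activity of purified human 20S proteasome with Suc-LLVY-AMC substrate increased stepwise. Measured at five compound concentrations or vehicle, 37 °C. Fluorescence of released AMC gave rates.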

Compound in data set [2]: Cc1cc(C)c2cc(C3=CCCCC3)c(C)nc2c1
The data set is described as follows: Mixed type inhibition of human 20S proteasome chymotryptic-like activity using Suc-LLVY-AMC as substrate assessed as Vmax for substrate at 4 uM by Lineweaver-Burk plot analysis (reference value: 0.1959 to 0.2691 umol/min). In a few lines: as §1

Compound in data set [3]: Cc1cc(C)c2cc(C3=CCCCC3)c(C)nc2c1
The data set is described as follows: Mixed type inhibition of human 20S proteasome chymotryptic-like activity using Suc-LLVY-AMC as substrate assessed as Vmax for substrate at 5 uM by Lineweaver-Burk plot analysis (reference value: 0.1959 to 0.2691 umol/min). In a few lines:
as §1

Compound in data set [4]: Cc1cc(C)c2cc(C3=CCCCC3)c(C)nc2c1
The data set is described as follows: Mixed type inhibition of human 20S proteasome chymotryptic-like activity using Suc-LLVY-AMC as substrate assessed as Vmax for substrate at 7 uM by Lineweaver-Burk plot analysis (reference value: 0.1959 to 0.2691 umol/min). In a few lines:
as §1

Compound in data set [5]: Cc1cc(C)c2cc(C3=CCCCC3)c(C)nc2c1
The data set is described as follows: Mixed type inhibition of human 20S proteasome chymotryptic-like activity using Suc-LLVY-AMC as substrate assessed as Vmax for substrate at 8 uM by Lineweaver-Burk plot analysis (reference value: 0.1959 to 0.2691 umol/min). In a few lines:
as §1

Compound in data set [6]: Cc1cc(C)c2cc(C3=CCCCC3)c(C)nc2c1
The data set is described as follows: Mixed type inhibition of human 20S proteasome chymotryptic-like activity using Suc-LLVY-AMC as substrate assessed as Vmax for substrate at 10 uM by Lineweaver-Burk plot analysis (reference value: 0.1959 to 0.2691 umol/min ). In a few lines:
as §1

Compound in data set [7]: Cc1cc(C)c2cc(C3=CCCCC3)c(C)nc2c1
The experiment in a line: Mixed type inhibition of human 20S proteasome chymotryptic-like activity using Suc-LLVY-AMC as substrate assessed as Vmax for substrate at 9 uM by Lineweaver-Burk plot analysis (reference value: 0.1959 to 0.2691 umol/min). In a few lines: as §1

B1: Proteasome Macropain subunit MB1 (Homo sapiens), P28074 (protein)
chain: MALASVLERPLPVNQRGFFGLGGRADLLDLGPGSLSDGLSLAAPGWGVPEEPGIEMLHGTTTLAFKFRHGVIVAADSRATAGAYIASQTVKKVIEINPYLLGTMAGGAADCSFWERLLARQCRIYELRNKERISVAAASKLLANMVYQYKGMGLSMGTMICGWDKRGPGLYYVDSEGNRISGATFSVGSGSVYAYGVMDRGYSYDLEVEQAYDLARRAIYQATYRDAYSGGAVNLYHVREDGWIRVSSDNVADLHEKYSGSTP
On to B1, for which the Vmax in data set [1] amounted to 0.0703 µmol/min; in data set [2], 0.0959 µmol/min; in data set [3] it was 0.0924 µmol/min; in data set [4], 0.0674 µmol/min; in data set [5], 0.0587 µmol/min; in data set [6] it was 0.0329 µmol/min. The Vmax in data set [7] was determined as 0.0466 µmol/min.
